Experimental data taken from ChEMBL document CHEMBL1949592, “Synthesis and antiviral activity of 2'-deoxy-2'-fluoro-2'-C-methyl-7-deazapurine nucleosides, their phosphoramidate prodrugs and 5'-triphosphates” (Bioorg Med Chem Lett, 2011).
Active and inactive are the calls of the source. The rule behind the calls is not given here.

Assays:
[1] = system: Human immunodeficiency virus 1; experiment: Antiviral activity against HIV1 LAV1 infected in PHA-stimulated human PBMC assessed as reduction in RT activity after 6 days by micromethod-based beta scintillation counting; assay type: functional, organism-based; conditions: Human immunodeficiency virus 1, LAV1, 144 h
[2] = system: PBMC; experiment: Cytotoxicity against human PBMC after 6 days by trypan blue exclusion method; assay type: cell-based; conditions: 144 h
[3] = system: CCRF-CEM; experiment: Cytotoxicity against human CEM cells after 6 days by trypan blue exclusion method; assay type: cell-based; conditions: 144 h
[4] = system: Hepatitis C virus; experiment: Antiviral activity against Hepatitis C virus infected in human HuH7 cells assessed as decrease in viral RNA level after 96 hrs by RT-PCR; assay type: functional, organism-based, Hepacivirus hominis; conditions: Huh-7, 96 h
[5] = (§1) Cytotoxicity against human HuH7 cells assessed as reduction of 50% rRNA level after 96 hrs; assay type: cell-based, Huh-7; conditions: HuH7 cells
Summary of the method: (§2)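 Huh-7 cells carrying the HCV replicon were exposed to compound for 96 h. Toxicity was read as a fall in cellular rRNA.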

[6] = system: Vero; experiment: Cytotoxicity against african green monkey Vero cells after 3 days by hemocytometer analysis; assay type: cell-based; conditions: Chlorocebus sabaeus, 72 h
[7] = system: Hepatitis B virus; experiment: Antiviral activity against wild type Hepatitis B virus infected in hepatocytes; assay type: functional, organism-based; conditions: Hepatocyte
[8] = system: HepG2; experiment: Cytotoxicity against human HepG2 cells by neutral red dye uptake assay; assay type: cell-based
[9] = system: Huh-7; experiment: as §1; assay type: cell-based; conditions: huh-7, 96 h; summary of the method: as §2

Compound | EC50 [1] [µM] | EC90 [1] [µM] | IC50 [2] [µM] | IC50 [3] [µM] | EC50 [4] [µM] | EC90 [4] [µM] | CC50 at 96 h [5] [µM] | IC50 [6] [µM] | Activity [7] | Activity [8] | CC50 [9] [µM]
C[C@@]1(F)[C@H](O)[C@@H](CO)O[C@@H]1n1cc(I)c2c(N)ncnc21 | > 100 | > 100 | > 100 | 40.9 | 7 | 24.9 | > 33 | 65.9 | Active | Toxic | 
C#Cc1cn([C@H]2O[C@H](CO)[C@@H](O)[C@@]2(C)F)c2ncnc(N)c12 | 95.2 |  | > 100 | > 100 | < 10 | > 10 |  | > 100 |  |  | > 10
C#Cc1cn([C@@H]2O[C@H](CO)[C@@H](O)[C@@]2(C)F)c2ncnc(N)c12 | 59.1 | > 100 | 94.1 | > 100 | < 10 |  |  | > 100 |  |  | 
C[C@@]1(F)[C@H](O)[C@@H](CO)O[C@@H]1n1cc(F)c2c(N)ncnc21 | > 100 |  | > 100 | 8.1 | > 10 |  |  | > 100 |  |  | > 10
CCOC(=O)[C@H](C)NP(=O)(OC[C@H]1O[C@@H](n2cc(I)c3c(N)ncnc32)[C@](C)(F)[C@@H]1O)Oc1ccccc1 (stereo not given in full) | 58.1 | > 100 | 17.4 | 13.5 | > 10 | > 10 |  | 17.8 |  |  | > 10
C[C@@]1(F)[C@H](O)[C@@H](CO)O[C@H]1n1cc(I)c2c(N)nc(N)nc21 | 99.5 |  | 72.9 | 85.4 | > 10 | > 10 |  | 62.8 |  |  | > 10
CCc1cn([C@H]2O[C@H](CO)[C@@H](O)[C@@]2(C)F)c2ncnc(N)c12 | 95.5 |  | > 100 | > 100 | > 10 | > 10 |  | > 100 |  |  | > 10
COc1ncnc2c1ccn2[C@H]1O[C@H](CO)[C@@H](O)[C@@]1(C)F | ≥ 100 | ≥ 100 | > 100 | > 100 | > 10 |  |  | > 100 |  |  | > 10
C=Cc1cn([C@H]2O[C@H](CO)[C@@H](O)[C@@]2(C)F)c2ncnc(N)c12 | 35.5 | 65.2 | 21 | 16 | 5.6 | 18.4 |  | 14.6 |  |  | 8.3
C=Cc1cn([C@@H]2O[C@H](CO)[C@@H](O)[C@@]2(C)F)c2ncnc(N)c12 | 14.7 | 44.8 | 4.8 | 3.5 | 1.8 | 7.6 |  | 10.1 |  |  | 4.5
C[C@@]1(F)[C@H](O)[C@@H](CO)O[C@H]1n1cc(Cl)c2c(N)ncnc21 | 82.4 |  | 18.5 | > 100 | < 10 | > 10 |  | > 100 |  |  | > 10
C[C@@]1(F)[C@H](O)[C@@H](CO)O[C@@H]1n1cc(I)c2c(N)nc(N)nc21 | > 100 | > 100 | > 100 | > 100 | > 10 |  |  | > 100 |  |  | 
CCOC(=O)[C@H](C)NP(=O)(OC[C@H]1O[C@@H](n2cc(I)c3c(N)nc(N)nc32)[C@](C)(F)[C@@H]1O)Oc1ccccc1 (stereo not given in full) | 26.7 | > 100 | 67.4 | > 100 | > 10 | > 10 |  | 65.1 |  |  | > 10
C[C@@]1(F)[C@H](O)[C@@H](CO)O[C@H]1n1cc(F)c2c(N)ncnc21 | > 100 | > 100 | > 100 | > 100 | > 10 | > 10 |  | > 100 |  |  | 
C[C@@]1(F)[C@H](O)[C@@H](CO)O[C@@H]1n1ccc2c(N)ncnc21 | > 100 |  | > 100 | > 100 | > 10 |  |  | > 100 |  |  | 
C[C@@]1(F)[C@H](O)[C@@H](CO)O[C@H]1n1cc(Br)c2c(N)ncnc21 | > 100 | > 100 | 74.2 | 50.5 | < 10 | > 10 |  | 53.1 |  |  | < 10
CCc1cn([C@@H]2O[C@H](CO)[C@@H](O)[C@@]2(C)F)c2ncnc(N)c12 | 19 | > 100 | 20.7 | > 100 | < 10 |  |  | > 100 |  |  | 

Compound | EC50 [1] [µM] | EC90 [1] [µM] | IC50 [2] [µM] | IC50 [3] [µM] | EC50 [4] [µM] | EC90 [4] [µM] | CC50 at 96 h [5] [µM] | IC50 [6] [µM] | Activity [7] | Activity [8] | CC50 [9] [µM]
C[C@@]1(F)[C@H](O)[C@@H](CO)O[C@H]1n1cc(C#Cc2ccccc2)c2c(N)ncnc21 | 10.7 | 31.1 | 41.1 | 11.6 | < 10 |  |  | 45.7 | Active | Toxic | < 10
C#Cc1cn([C@@H]2O[C@H](CO)[C@@H](O)[C@@]2(C)F)c2nc(N)nc(N)c12 | 84.4 | > 100 | > 100 | > 100 | > 10 |  |  | > 100 |  |  | 
C[C@@]1(F)[C@H](O)[C@@H](CO)O[C@@H]1n1cc(Br)c2c(N)ncnc21 | ≥ 100 |  | 89.1 | 76 | < 10 |  |  | 71.1 |  |  | > 10
C[C@@]1(F)[C@H](O)[C@@H](CO)O[C@@H]1n1cc(Cl)c2c(N)ncnc21 | > 100 | > 100 | > 100 | 96 | < 10 |  |  | > 100 |  |  | 
CNc1ncnc2c1c(F)cn2[C@@H]1O[C@H](CO)[C@@H](O)[C@@]1(C)F | > 100 | > 100 | > 100 | > 100 | > 10 | > 10 |  | > 100 |  |  | > 10
C[C@@]1(O)[C@H](O)[C@@H](CO)O[C@H]1n1ccc(N)nc1=O | 47.5 | 100 | 47.4 | 54.4 | 2.8 | 9.6 |  | > 100 |  |  | > 10
COC(=O)/C=C/c1cn([C@@H]2O[C@H](CO)[C@@H](O)[C@@]2(C)F)c2ncnc(N)c12 | > 100 | > 100 | > 100 | > 100 | > 10 | > 10 |  | > 100 |  |  | 
Cc1cn([C@H]2C[C@H](N=[N+]=[N-])[C@@H](CO)O2)c(=O)[nH]c1=O [ZIDOVUDINE] | 0.0033 | 0.028 | > 100 |  | > 10 | > 10 |  |  |  |  | > 10
CNc1ncnc2c1c(F)cn2[C@H]1O[C@H](CO)[C@@H](O)[C@@]1(C)F | > 100 |  | > 100 | > 100 | > 10 |  |  | > 100 |  |  | 
C[C@@]1(F)[C@H](O)[C@@H](CO)O[C@@H]1n1cc(C#Cc2ccccc2)c2c(N)ncnc21 | 7.7 | 38 | 40.8 | 15.7 | > 10 | > 10 |  | 51.3 | inactive |  | > 10
CCOC(=O)[C@H](C)NP(=O)(OC[C@H]1O[C@@H](n2cc(F)c3c(N)ncnc32)[C@](C)(F)[C@@H]1O)Oc1ccccc1 (stereo not given in full) | 39.4 | 98.8 | > 100 | > 100 | > 10 | > 10 |  | > 100 |  |  | > 10
C[C@@]1(F)[C@H](O)[C@@H](CO)O[C@H]1n1ccc2c(N)ncnc21 | > 100 | > 100 | > 100 | > 100 | > 10 | > 10 |  | > 100 |  |  | > 10
C[C@@]1(F)[C@H](O)[C@@H](CO)O[C@H]1n1cc(I)c2c(N)ncnc21 | 94 | > 100 | 53.2 | 24 | 1.1 | > 33 | 10.4 | 21.4 |  |  | 
C[C@@]1(F)[C@H](O)[C@@H](CO)O[C@@H]1n1ccc2c(N)nc(N)nc21 | > 100 | > 100 | > 100 | > 100 | > 10 |  |  | > 100 |  |  | 
COc1ncnc2c1ccn2[C@@H]1O[C@H](CO)[C@@H](O)[C@@]1(C)F | 24.8 | 85.6 | > 100 | > 100 | > 10 | > 10 |  | > 100 |  |  | 
COC(=O)/C=C/c1cn([C@H]2O[C@H](CO)[C@@H](O)[C@@]2(C)F)c2ncnc(N)c12 | 0.71 | 9.5 | > 100 | > 100 | > 10 |  |  | > 100 | inactive |  | > 10
C#Cc1cn([C@H]2O[C@H](CO)[C@@H](O)[C@@]2(C)F)c2nc(N)nc(N)c12 | 7.1 | 59.1 | 54 | 26.5 | > 10 | > 10 |  | 61.7 | inactive |  | > 10
